We go through 2 molecules from BindingDB's records for doi:10.1016/j.bmcl.2013.07.029 (Vanderbilt University Medical Center, 2013).

This assay has as its target Metabotropic glutamate receptor 1 (Homo sapiens, UniProt Q13255). Put plainly: Negative allosteric modulation of human mGlu1 receptor expressed in HEK293A TREx cells assessed as calcium flux after 45 mins. In a few lines: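 HEK293A TREx cells stably expressing human mGlu1 were induced overnight with 50 ng/mL tetracycline at 37 °C. Ten-point 1:3 compound series were added for 2.3 min, then an EC20 of glutamate, then an EC80 of glutamate 1.9 min later. Ca2+ flux was read for 1.7 min. Values are the average of n ≥ 3.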
On the technique in general: A change in cytosolic calcium serves as a functional read-out for many receptors and channels.

pIC50: −log10 of the molar value.

Metabotropic glutamate receptor 1, sequence (Q13255 whole entry): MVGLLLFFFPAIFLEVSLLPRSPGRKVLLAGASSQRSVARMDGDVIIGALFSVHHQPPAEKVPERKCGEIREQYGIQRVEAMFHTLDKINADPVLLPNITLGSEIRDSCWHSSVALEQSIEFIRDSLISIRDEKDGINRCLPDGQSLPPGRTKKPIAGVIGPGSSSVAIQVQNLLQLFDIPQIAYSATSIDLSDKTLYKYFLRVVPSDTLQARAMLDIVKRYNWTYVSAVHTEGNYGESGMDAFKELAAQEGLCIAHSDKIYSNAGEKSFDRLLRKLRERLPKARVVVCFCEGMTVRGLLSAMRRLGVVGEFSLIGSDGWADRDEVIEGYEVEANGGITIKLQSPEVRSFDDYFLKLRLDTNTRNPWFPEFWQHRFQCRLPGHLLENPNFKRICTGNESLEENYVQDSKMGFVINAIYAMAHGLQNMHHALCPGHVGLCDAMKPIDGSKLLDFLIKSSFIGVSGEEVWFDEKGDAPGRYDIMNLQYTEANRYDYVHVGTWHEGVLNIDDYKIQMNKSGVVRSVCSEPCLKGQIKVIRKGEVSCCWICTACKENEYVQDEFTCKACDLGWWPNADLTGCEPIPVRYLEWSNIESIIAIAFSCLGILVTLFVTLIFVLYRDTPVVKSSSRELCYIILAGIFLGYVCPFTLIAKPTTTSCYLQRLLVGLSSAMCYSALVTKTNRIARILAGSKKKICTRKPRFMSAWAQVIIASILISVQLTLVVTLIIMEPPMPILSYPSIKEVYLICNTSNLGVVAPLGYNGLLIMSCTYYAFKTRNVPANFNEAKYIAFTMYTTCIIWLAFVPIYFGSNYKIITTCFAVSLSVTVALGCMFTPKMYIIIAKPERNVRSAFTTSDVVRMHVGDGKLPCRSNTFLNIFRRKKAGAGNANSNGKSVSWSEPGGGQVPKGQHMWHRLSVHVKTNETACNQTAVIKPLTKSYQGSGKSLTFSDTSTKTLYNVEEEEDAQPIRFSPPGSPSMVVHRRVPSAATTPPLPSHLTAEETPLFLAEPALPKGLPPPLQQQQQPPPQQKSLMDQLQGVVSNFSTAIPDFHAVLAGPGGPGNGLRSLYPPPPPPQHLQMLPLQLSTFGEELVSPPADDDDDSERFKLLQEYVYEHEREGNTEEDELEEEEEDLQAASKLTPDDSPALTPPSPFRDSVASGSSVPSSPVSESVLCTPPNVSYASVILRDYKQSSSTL

Consider `CC(C)(C)CC(=O)N1C[C@@H]2CN(c3ccccn3)C[C@@H]2C1`, for which the negative-log IC50 (pIC50) (in general, the IC50 on a negative log10 scale, so that one unit is a factor of ten) was under 4.50. Next, `CC(C)(C)C(=O)N1C[C@@H]2CN(c3ccccn3)C[C@@H]2C1`: under 4.50.
